The results in this text go back to ChEMBL document CHEMBL3734658, “Ring-truncated deguelin derivatives as potent Hypoxia Inducible Factor-1α (HIF-1α) inhibitors” (Eur J Med Chem, 2015).

Data set [1] deals with Hypoxia-inducible factor 1-alpha (Homo sapiens) (UniProt Q16665). The data set is described as follows: Inhibition of HIF-1alpha in human H1299 cells at 100 nM after 72 hrs subsequently incubated for 12 hrs under hypoxic conditions by Western blot assay relative to control. In kind it is cell-based. The conditions noted are these: values are per cent of control. The procedure, abridged:
(§1)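 H1299 non-small-cell lung carcinoma cells were left untreated or exposed to compound at 100 nM (or 10 nM for a follow-up subset) for 72 h. They were then held under hypoxia for 12 h, and HIF-1α protein was assessed by western blot.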

Data set [2] shares this target. The data set is described as follows: Inhibition of HIF-1alpha in human H1299 cells at 10 nM after 72 hrs subsequently incubated for 12 hrs under hypoxic conditions by Western blot assay relative to control. In kind it is cell-based. To be noted: values are per cent of control. The procedure, abridged: as §1
Data set [3] deals with NCI-H1299. The data set is described as follows: Antitumor activity against human H1299 cells assessed as reduction in cell viability by MTT assay. In kind it is functional, cell-based. For orientation: Tetrazolium dyes change colour on reduction, which living cells bring about.
Data set [4] is filed under the species Homo sapiens. Description: Antiangiogenic activity in human RMVEC assessed as inhibition of VEGF-induced cell proliferation under hypoxic condition at 100 nM by [3H]thymidine incorporation assay. The class given is functional.
The nature of data set [5]: Cytotoxicity against mouse HT22 cells assessed as cell viability at 0.1 to 10 uM. In kind it is cell-based. To be noted: ht-22, 10 µM.
Data set [6] can be described thus: Antitumor activity against human H1299 cells assessed as reduction in cell viability at 20 uM by MTT assay. In kind it is functional. The conditions noted are these: NCI-H1299.
For data set [7], the species on record is Homo sapiens. The data set is described as follows: Antiangiogenic activity in human RMVEC assessed as inhibition of VEGF-induced cell migration under hypoxic condition at 100 nM by transwell chamber system. The class given is functional.
In data set [8] the target is Hypoxia-inducible factor 1-alpha (Homo sapiens) (UniProt Q16665). The data set is described as follows: Inhibition of HIF-1alpha in human H1299 cells after 72 hrs subsequently incubated for 12 hrs under hypoxic conditions by Western blot assay relative to control. In kind it is cell-based. The procedure, abridged:
as §1
A general note: In western blotting, separated proteins are transferred to a membrane and probed.

Active and inactive are the calls of the source. The calls are words filed in the database; no cut-off is given here.

Sequence of Hypoxia-inducible factor 1-alpha (Homo sapiens) (Q16665 whole entry, looked up): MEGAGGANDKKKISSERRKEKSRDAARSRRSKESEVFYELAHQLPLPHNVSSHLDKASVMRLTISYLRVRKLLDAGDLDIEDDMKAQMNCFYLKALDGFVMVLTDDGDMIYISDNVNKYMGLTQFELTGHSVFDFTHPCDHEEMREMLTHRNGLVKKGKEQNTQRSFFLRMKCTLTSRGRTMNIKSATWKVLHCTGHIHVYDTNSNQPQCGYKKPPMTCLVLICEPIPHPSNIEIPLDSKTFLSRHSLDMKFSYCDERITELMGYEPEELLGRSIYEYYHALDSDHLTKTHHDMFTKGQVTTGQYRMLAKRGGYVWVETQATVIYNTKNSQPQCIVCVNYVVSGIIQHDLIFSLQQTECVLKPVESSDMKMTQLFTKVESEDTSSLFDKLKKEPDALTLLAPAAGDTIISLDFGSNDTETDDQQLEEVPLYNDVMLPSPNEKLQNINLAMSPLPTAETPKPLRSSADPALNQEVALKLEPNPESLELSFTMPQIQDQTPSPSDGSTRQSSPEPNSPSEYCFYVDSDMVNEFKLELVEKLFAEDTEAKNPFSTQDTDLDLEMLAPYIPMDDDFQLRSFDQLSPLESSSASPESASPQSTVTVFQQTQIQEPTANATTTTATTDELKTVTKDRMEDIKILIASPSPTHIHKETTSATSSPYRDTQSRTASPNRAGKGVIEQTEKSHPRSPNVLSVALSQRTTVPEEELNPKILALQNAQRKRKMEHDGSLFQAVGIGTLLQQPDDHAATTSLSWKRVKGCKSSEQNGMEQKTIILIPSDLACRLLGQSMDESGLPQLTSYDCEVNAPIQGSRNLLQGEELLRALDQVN

In turn, `COc1ccc([C@H](O)[C@@H](O)c2ccc3c(c2OC)C=CC(C)(C)O3)nc1OC` (relative stereo) had a response, % of control in data set [1] of 68.9%. For the compound `COc1ccc(C(C)C(O)c2ccc3c(c2OC)C=CC(C)(C)O3)c(F)c1OC` (stereo not given), the response, % of control in data set [1] was determined as 75%. Compound `COc1ccc(CC(=O)c2ccc3c(c2OC)C=CC(C)(C)O3)nc1OC` returned a response, % of control in data set [1] of 77.6%.

`COc1ccc(CC(OC(C)=O)c2ccc3c(c2OC)C=CC(C)(C)O3)c(F)c1OC` (stereo not given): in data set [1], the response, % of control was 69.3%. Take `COc1ccc(C(C)C(OC(=O)C2CCC2)c2ccc3c(c2OC)C=CC(C)(C)O3)c(F)c1OC` (stereo not given): the response, % of control in data set [1] was 69.5%. Same read-out and setting: in the case of `COc1ccc(CC(O)c2ccc3c(c2OC)C=CC(C)(C)O3)c(F)c1OC` (stereo not given) it was 74.3%; in that of `COc1ccc(C(C)(C)C(=O)c2ccc3c(c2OC)C=CC(C)(C)O3)nc1OC`, 99.9%; in that of `COc1ccc(CC(O)c2ccc3c(c2OC)C=CC(C)(C)O3)nc1OC` (stereo not given), 75.2%. Turning to `COc1ccc([C@H](C)C(=O)c2ccc3c(c2OC)C=CC(C)(C)O3)nc1OC`, the response, % of control in data set [2] came out at 88.4%; in data set [1], 44.2%.

`COc1ccc(C(C)C(O)c2ccc3c(c2OC)C=CC(C)(C)O3)nc1OC` (stereo not given) yielded a response, % of control in data set [1] of 71.2%. As for `COc1ccc(CC(=O)c2ccc3c(c2OC)C=CC(C)(C)O3)c(F)c1OC`, in data set [1], the response, % of control came to 67.8%. With `COc1ccc(C(C)C(OC(N)=O)c2ccc3c(c2OC)C=CC(C)(C)O3)c(F)c1OC` (stereo not given), the response, % of control in data set [2] stood at 80.9%; in data set [1], 48.8%. With `COc1ccc(C(C)(C)C(O)c2ccc3c(c2OC)C=CC(C)(C)O3)nc1OC` (stereo not given), the response, % of control in data set [1] turned out to be 69.2%. Compound `CCC(c1ccc(OC)c(OC)c1F)C(OC(=O)C1CC1)c1ccc2c(c1OC)C=CC(C)(C)O2` (stereo not given) yielded a response, % of control in data set [1] of 87.9%. As to `COc1ccc(C(C)C(OC(=O)N(C)C)c2ccc3c(c2OC)C=CC(C)(C)O3)c(F)c1OC` (stereo not given), the response, % of control in data set [2] was 93.6%; in data set [1], 64.1%. Compound `COc1ccc([C@H](C)C(=O)c2ccc3c(c2OC)C=CC(C)(C)O3)cc1OC` came in with a response, % of control in data set [1] of 82.1%.

For `CNC(=O)OC(c1ccc2c(c1OC)C=CC(C)(C)O2)C(C)c1ccc(OC)c(OC)c1F` (stereo not given), in data set [1], the response, % of control was determined as 76.5%. Still for that read-out and setting: the value for `COc1ccc(CC(OC(=O)C2CC2)c2ccc3c(c2OC)C=CC(C)(C)O3)c(F)c1OC` (stereo not given) was 70.3%; that for `COc1ccc(CC(OC(C)=O)c2ccc3c(c2OC)C=CC(C)(C)O3)nc1OC` (stereo not given) was 114%; that for `COc1ccc(/C=C/c2ccc3c(c2OC)C=CC(C)(C)O3)nc1OC` was 133%. Same read-out and setting: the value for `CCC(=O)OC(c1ccc2c(c1OC)C=CC(C)(C)O2)C(C)(C)c1ccc(OC)c(OC)c1F` (stereo not given) was 88.2%; that for `COc1ccc([C@H](O)[C@@H](O)c2ccc3c(c2OC)C=CC(C)(C)O3)c(F)c1OC` (relative stereo) was 68.1%; that for `COc1ccc(C(C)C(=O)c2ccc3c(c2OC)C=CC(C)(C)O3)c(F)c1OC` (stereo not given) was 78.6%.

Compound `CCC(=O)OC(c1ccc2c(c1OC)C=CC(C)(C)O2)C(C)c1ccc(OC)c(OC)c1F` (stereo not given) returned a response, % of control in data set [1] of 63.7%. In data set [1], `COc1ccc(C(C)C(=O)c2ccc3c(c2OC)C=CC(C)(C)O3)nc1OC` (stereo not given) had a response, % of control of 89.3%.

On to `COc1ccc([C@H](C)[C@@H](OC(C)=O)c2ccc3c(c2OC)C=CC(C)(C)O3)c(F)c1OC` (relative stereo), for which the Activity entry in data set [3] was “Dose-dependent effect”; in data set [5] it was “Non-toxic”. The values for the response, % of control in data set [2] and in data set [1] were 63.2% and 52.2%, respectively. The result in data set [4] and in data set [7] was Active. Besides, the inhibition at 20 µM in data set [6] stood at 50%. The inhibition entry in data set [8] was “Dose-dependent effect”. For `COc1cc2c(cc1OC)[C@@H]1C(=O)c3ccc4c(c3O[C@@H]1CO2)C=CC(C)(C)O4` [DEGUELIN], the response, % of control was 94% in data set [2] and 64% in data set [1]. In data set [5], the Activity entry is given as “Toxic”. For `COc1ccc(C(C)(C)C(OC(=O)C2CC2)c2ccc3c(c2OC)C=CC(C)(C)O3)c(F)c1OC` (stereo not given), the response, % of control in data set [1] turned out to be 111%. For `COc1ccc(C(C)C(OC(C)=O)c2ccc3c(c2OC)C=CC(C)(C)O3)nc1OC` (stereo not given), the response, % of control in data set [1] came to 96.7%.

The compound `COc1ccc(C(C)(C)C(OC(C)=O)c2ccc3c(c2OC)C=CC(C)(C)O3)nc1OC` (stereo not given) came in with a response, % of control in data set [1] of 113%. Turning to `COc1ccc(C(C)(C)C(=O)c2ccc3c(c2OC)C=CC(C)(C)O3)c(F)c1OC`, the response, % of control in data set [1] came out at 74.9%. With `COc1ccc(/C=C/c2ccc3c(c2OC)C=CC(C)(C)O3)c(F)c1OC`, the response, % of control in data set [1] came to 134%.

Turning to `CO/N=C(/Cc1ccc(OC)c(OC)n1)c1ccc2c(c1OC)C=CC(C)(C)O2`, the response, % of control came out at 74% in data set [2] and 64.8% in data set [1]. Take `COc1ccc([C@H](C)[C@H](OC(C)=O)c2ccc3c(c2OC)C=CC(C)(C)O3)c(F)c1OC` (relative stereo): in data set [1], the response, % of control stood at 79.4%.

For the compound `COc1ccc(CC(OC(N)=O)c2ccc3c(c2OC)C=CC(C)(C)O3)c(F)c1OC` (stereo not given), in data set [1], the response, % of control was determined as 88.9%. Same read-out and setting: the value for `COc1ccc(C/C(=N\O)c2ccc3c(c2OC)C=CC(C)(C)O3)nc1OC` was 78.5%. Compound `COc1ccc(C/C(=N/O)c2ccc3c(c2OC)C=CC(C)(C)O3)nc1OC` showed a response, % of control in data set [1] of 79.2%. In data set [1], `COc1ccc(C(C)(C)C(O)c2ccc3c(c2OC)C=CC(C)(C)O3)c(F)c1OC` (stereo not given) showed a response, % of control of 68%. As for `COc1ccc(C(C)(C)C(OC(C)=O)c2ccc3c(c2OC)C=CC(C)(C)O3)c(F)c1OC` (stereo not given), the response, % of control in data set [1] is 83.4%.

`COc1ccc(CC(OC(N)=O)c2ccc3c(c2OC)C=CC(C)(C)O3)nc1OC` (stereo not given) displayed a response, % of control in data set [1] of 75%. In turn, `CCC(=O)OC(Cc1ccc(OC)c(OC)c1F)c1ccc2c(c1OC)C=CC(C)(C)O2` (stereo not given) registered a response, % of control in data set [1] of 77.3%. On the same count and under the same terms, in the case of `COc1ccc(C(C)(C)C(OC(N)=O)c2ccc3c(c2OC)C=CC(C)(C)O3)nc1OC` (stereo not given) it was 108%. `COc1ccc(CC(=O)c2ccc3c(c2OC)C=CC(C)(C)O3)cc1OC` came in with a response, % of control in data set [1] of 85.3%. Consider `COc1ccc(C(C)C(OC(=O)C2CC2)c2ccc3c(c2OC)C=CC(C)(C)O3)c(F)c1OC` (stereo not given), for which, in data set [3], the Activity entry was “Dose-dependent effect”. Moreover, the response, % of control came to 81.6% in data set [2] and 35% in data set [1]. Also, the inhibition at 20 µM in data set [6] turned out to be 50%.

A word on the inhibition: it is the drop in the measured response relative to a control, in per cent.
